Measured values as given in ChEMBL document CHEMBL1145300, “Design, synthesis, and anti-inflammatory activity both in vitro and in vivo of new betulinic acid analogues having an enone functionality in ring A” (Bioorg Med Chem Lett, 2006).
pIC50: −log10 of the molar value. The source made the active and inactive calls. The calls are words filed in the database; no cut-off is given here.

Target: T1, Heme oxygenase 1 (Mus musculus) (UniProt P14901)
T1 sequence (whole entry): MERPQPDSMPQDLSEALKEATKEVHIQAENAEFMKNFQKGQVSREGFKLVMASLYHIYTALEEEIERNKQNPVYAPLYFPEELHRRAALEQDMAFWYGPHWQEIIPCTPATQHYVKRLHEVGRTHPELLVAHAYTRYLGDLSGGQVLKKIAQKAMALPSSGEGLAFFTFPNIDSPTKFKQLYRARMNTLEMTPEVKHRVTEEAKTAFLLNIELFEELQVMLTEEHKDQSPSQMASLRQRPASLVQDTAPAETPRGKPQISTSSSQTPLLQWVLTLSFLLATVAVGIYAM
Experiment: Induction of liver HO1 in CD1 mouse at 2 uM, po after 6 hrs
Format: organism-based
Settings: not given
In short: (§1)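 Male CD-1 mice, 3 per group, were given a single oral gavage of 2 μmole triterpenoid in DMSO. The read-out was heme oxygenase-1 (HO-1) induction in the liver.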

How did the Activity turn out when `C=C(C)[C@@H]1CC[C@]2(C(=O)n3ccnc3)CC[C@]3(C)C(CC[C@@H]4[C@@]5(C)C=C(C#N)C(=O)C(C)(C)[C@@H]5CC[C@]43C)[C@@H]12` (stereo partly drawn) was run?
Its Activity is “Active”.

Test system: Mus musculus
Experiment: Antiinflammatory activity in CD1 mouse at 2 uM, po
Format: functional, organism-based
Settings: not given
In short: as §1

Which Activity does the source give for `C=C(C)[C@@H]1CC[C@]2(C(=O)n3ccnc3)CC[C@]3(C)C(CC[C@@H]4[C@@]5(C)C=C(C#N)C(=O)C(C)(C)[C@@H]5CC[C@]43C)[C@@H]12` (stereo partly drawn) here?
The Activity was “Active”.

Test system: RAW
Experiment: Inhibition of nitric oxide production in IFN-gamma stimulated RAW 264.7 cells
Format: functional, cell-based
Settings: Mus musculus

How did the pIC50 turn out when `C=C(CF)[C@@H]1CC[C@]2(C(=O)OC)CC[C@]3(C)C(CC[C@@H]4[C@@]5(C)C=C(C(=O)OC)C(=O)C(C)(C)[C@@H]5CC[C@]43C)[C@@H]12` (stereo partly drawn) was run?
The pIC50 was 6.52.

`C=C(CO)[C@@H]1CC[C@]2(C(=O)OC)CC[C@]3(C)C(CC[C@@H]4[C@@]5(C)C=C(C(=O)OC)C(=O)C(C)(C)[C@@H]5CC[C@]43C)[C@@H]12` (stereo partly drawn) was tested. Which pIC50 did it give?
The pIC50 was 6.00.

With `C=C(C)[C@@H]1CC[C@]2(C(=O)OC)CC[C@]3(C)C(CC[C@@H]4[C@@]5(C)C=C(C(=O)OC)C(=O)C(C)(C)[C@@H]5CC[C@]43C)[C@@H]12` (stereo partly drawn) as the compound, how does the pIC50 read?
The pIC50 was 6.22.

With `C=C(C)[C@@H]1CC[C@]2(C(=O)n3ccnc3)CC[C@]3(C)C(CC[C@@H]4[C@@]5(C)C=C(C#N)C(=O)C(C)(C)[C@@H]5CC[C@]43C)[C@@H]12` (stereo partly drawn) as the compound, how does the pIC50 read?
Its pIC50 is 7.52.

How did the pIC50 turn out when `C=C(C)[C@@H]1CC[C@]2(C(=O)OC)CC[C@]3(C)C(CC[C@@H]4[C@@]5(C)C=C(C#N)C(=O)C(C)(C)[C@@H]5CC[C@]43C)[C@@H]12` (stereo partly drawn) was run?
The pIC50 was 7.52.

With `C=C(CF)[C@@H]1CC[C@]2(C(=O)OC)CC[C@]3(C)C(CC[C@@H]4[C@@]5(C)C=C(C(=O)O)C(=O)C(C)(C)[C@@H]5CC[C@]43C)[C@@H]12` (stereo partly drawn) as the compound, how does the pIC50 read?
Its pIC50 is 6.52.

How did the pIC50 turn out when `C=C(C)[C@@H]1CC[C@]2(C(=O)O)CC[C@]3(C)C(CC[C@@H]4[C@@]5(C)C=C(C#N)C(=O)C(C)(C)[C@@H]5CC[C@]43C)[C@@H]12` (stereo partly drawn) was run?
Its pIC50 is 6.70.

`C=C(C)[C@@H]1CC[C@]2(C(=O)n3ccnc3CC)CC[C@]3(C)C(CC[C@@H]4[C@@]5(C)C=C(C#N)C(=O)C(C)(C)[C@@H]5CC[C@]43C)[C@@H]12` (stereo partly drawn) was tested. Which pIC50 did it give?
Its pIC50 is 7.52.

`C=C(C)[C@@H]1CC[C@]2(C(=O)NC)CC[C@]3(C)C(CC[C@@H]4[C@@]5(C)C=C(C#N)C(=O)C(C)(C)[C@@H]5CC[C@]43C)[C@@H]12` (stereo partly drawn) was tested. Which pIC50 did it give?
Its pIC50 is 7.30.

`C=C(C)[C@@H]1CC[C@]2(C(=O)O)CC[C@]3(C)[C@H](CC[C@@H]4[C@@]5(C)CC[C@H](O)C(C)(C)[C@@H]5CC[C@]43C)[C@@H]12` was tested. Which Activity did it give?
Its Activity is “inactive”.

With `C=C(C)[C@@H]1CC[C@]2(C(=O)n3ccnc3C)CC[C@]3(C)C(CC[C@@H]4[C@@]5(C)C=C(C#N)C(=O)C(C)(C)[C@@H]5CC[C@]43C)[C@@H]12` (stereo partly drawn) as the compound, how does the pIC50 read?
The pIC50 was 7.30.

`C=C(C)[C@@H]1CC[C@]2(C(=O)OC)CC[C@]3(C)C(CC[C@@H]4[C@@]5(C)C=C(C(=O)O)C(=O)C(C)(C)[C@@H]5CC[C@]43C)[C@@H]12` (stereo partly drawn) was tested. Which pIC50 did it give?
The pIC50 was 6.52.

With `C=C(CO)[C@@H]1CC[C@]2(C(=O)OC)CC[C@]3(C)C(CC[C@@H]4[C@@]5(C)C=C(C(=O)O)C(=O)C(C)(C)[C@@H]5CC[C@]43C)[C@@H]12` (stereo partly drawn) as the compound, how does the pIC50 read?
The pIC50 was 6.05.

How did the pIC50 turn out when `C=C(C)[C@@H]1CC[C@]2(C(=O)N(C)C)CC[C@]3(C)C(CC[C@@H]4[C@@]5(C)C=C(C#N)C(=O)C(C)(C)[C@@H]5CC[C@]43C)[C@@H]12` (stereo partly drawn) was run?
The pIC50 was 7.52.

`C=C(C)[C@@H]1CC[C@]2(C(N)=O)CC[C@]3(C)C(CC[C@@H]4[C@@]5(C)C=C(C#N)C(=O)C(C)(C)[C@@H]5CC[C@]43C)[C@@H]12` (stereo partly drawn) was tested. Which pIC50 did it give?
Its pIC50 is 7.52.

With `C=C(C)[C@@H]1CC[C@]2(C(=O)OCC)CC[C@]3(C)C(CC[C@@H]4[C@@]5(C)C=C(C#N)C(=O)C(C)(C)[C@@H]5CC[C@]43C)[C@@H]12` (stereo partly drawn) as the compound, how does the pIC50 read?
The pIC50 was 7.70.
